In PubChem BioAssay:
Records with an inconclusive call do not appear.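 Rule for the calls, unless noted: active = viability at or below 27.92% in each of two runs, the all-compound median minus 4 SD; inconclusive = no clear call, values can overlap the other calls; inactive = the rest.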

Columns and labels:
[1] = S. cerevisiae growth inhibition in permissive medium (OD615), pilot counter-assay for S. cerevisiae lifespan shortening project, permissive growth control (AID 705;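 active = growth inhibition above 25% in both replicates, a cutoff set 3 SD above the mean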); settings: OD615, 24 h, at 10 µM, hits give high values
Method in brief: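 System: S. cerevisiae with engineered DeaD lifespan system / Measured by: absorbance (optical density) at 615 nm / Read-out: reduction in yeast growth (OD615) / Times: 4 h cell pre-growth, 24 h exposure at 30 °C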

[2] = S. cerevisiae growth inhibition in restrictive medium, OD615, pilot screen, restrictive growth control, yeast lifespan reduction project (AID 706;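 active = growth inhibition above a set limit, 3 SD over mean compound inhibition, in both replicates, cut at about 43% in these data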;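 note: modified DeaD lifespan yeast strain shifted to restrictive glucose medium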); settings: OD615, 48 h, at 10 µM, hits give high values
Method in brief: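 System: Engineered S. cerevisiae DeaD strain | Buffer or medium: Glucose-based CSMM-D restrictive medium | Schedule: 4 h pre-incubation, 48 h exposure at 30 °C | Technique: Optical density at 615 nm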

[3] = doxorubicin toxicity protection in MRP-1 cells – H69AR cells, CellTiter-Glo, duplicate, MRP-1 activator project, pilot screen (AID 807;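 active = viability increase at or above a cutoff of the median across tested compounds plus 3 SD, cut at about 8.5% in these data, passing the limit was not always enough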;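 note: compound pretreatment 18-22 h then 72 h combined with doxorubicin; 0% = doxorubicin alone and 100% = vehicle without doxorubicin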); settings: H69AR viability with doxorubicin, CellTiter-Glo luminescence; at 10 µM; hits give high values
[4] = viability of HCT116 without oncogenic beta-catenin – human colon tumor cells, pilot screen (AID 823;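 active = cell viability at or below a set limit in both duplicate runs, the limit being the all-compound median minus 4 SD, cut at about 23% in these data, passing the limit was not always enough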;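 note: 0% = wells killed by 20 µM Hyamine and 100% = untreated DMSO cell wells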); settings: HCT116 beta-catenin knockout viability, CellTiter-Glo, 60 h; at 10 µM; hits give low values
[5] = viability of PTEN-null HCT116 cells – cell-based, HCT116 clonal line, CellTiter-Glo, pilot screen (AID 824); settings: HCT116 PTEN-deleted viability, 60 h, at 10 µM, hits give low values;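 note: 0% = 20 µM Hyamine control and 100% = vehicle cell control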
[6] = RAM pathway blockade in budding yeast – dse1pr::URA3 reporter, 5-FOA selection, pilot screen (AID 869;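 active = inhibition over a set limit, the all-compound mean plus 3 SD, in both replicate runs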;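 note: 0% = DMSO wells with no growth and 100% = 10 µM 1-NA-PP1 with full growth; RAM network block rescues cells from 5-FOA so hits raise OD615 growth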); settings: S. cerevisiae dse1pr::URA3 5-FOA growth, OD615, 2 d; at 10 µM; hits give high values; strain carries analog-sensitive mutant Cbk1 kinase
[7] = RAM signaling pathway blockade in yeast – S. cerevisiae, Pdr1DBD-CYC8 efflux-inhibited sensitized strain, primary screen (AID 1298;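 active = RAM network inhibition above 8.4% in each of two replicates, 3 SD over the compound average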;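 note: 0% = DMSO untreated cells without growth and 100% = 10 µM 1-NA-PP1 full growth; higher means more yeast growth rescued from 5-FOA killing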); settings: S. cerevisiae cbk1-as DSE1-URA3 strain, 5-FOA growth OD615, 2 d; at 50 µM; hits give high values

O=C(c1nnc(Cc2ccc(Cl)cc2)o1)N1CCOCC1
inactive: growth inhibition [1] -7.58% | growth inhibition [2] 1.76% | viability increase [3] -0.86% | viability [4] 105% | viability [5] 107% | inhibition [6] 1.23% | RAM network inhibition [7] 0.99%

CC(=O)c1c(NC(=O)C(C)C)nc(C)nc1-c1ccccc1
inactive: growth inhibition [1] -6.5% | growth inhibition [2] -8.2% | viability increase [3] -0.66% | viability [4] 98.4% | viability [5] 100% | inhibition [6] 1.69% | RAM network inhibition [7] -0.83%

CC(=O)Nc1ccc(C(=O)c2ccccc2)cc1
inactive: growth inhibition [1] 8.43% | growth inhibition [2] 6.52% | viability increase [3] -1.14% | viability [4] 95.4% | viability [5] 92.5% | inhibition [6] 0.97% | RAM network inhibition [7] 0.62%

CCOC(=O)C1CCN(C(=O)CN(c2ccc(OC)cc2)S(=O)(=O)c2c(C)nn(C)c2C)CC1
inactive: growth inhibition [1] -3.58% | growth inhibition [2] -3.18% | viability increase [3] -0.02% | viability [4] 98.7% | viability [5] 104% | inhibition [6] 1.46% | RAM network inhibition [7] 2.69%

COc1ccc(C(=O)Nc2ccc(S(=O)(=O)Nc3cc(C)nc(C)n3)cc2)c(OC)c1
inactive: growth inhibition [1] 6.9% | growth inhibition [2] -0.365% | viability increase [3] 0.28% | viability [4] 98.6% | viability [5] 95.8% | inhibition [6] 1.77% | RAM network inhibition [7] 3.78%

Cc1ccc(CCNC(=O)C2CCCN(S(=O)(=O)c3c(C)noc3/C=C/N(C)C)C2)cc1 (stereo not given)
inactive: growth inhibition [1] -1.76% | growth inhibition [2] 6.26% | viability increase [3] -1.67% | viability [4] 88.1% | viability [5] 74.1% | inhibition [6] 1.85% | RAM network inhibition [7] 1.68%

Cc1ccc(-n2ncc3c(NCc4ccco4)ncnc32)c(C)c1
inactive: growth inhibition [1] -3.74% | growth inhibition [2] -9.7% | viability increase [3] -4.75% | viability [4] 97.3% | viability [5] 90.4% | inhibition [6] -0.12% | RAM network inhibition [7] -0.57%

O=C(Cn1nc(Cc2cccnc2)c2ccccc2c1=O)NCc1ccc2c(c1)OCO2
inactive: growth inhibition [1] 1.71% | growth inhibition [2] 5.04% | viability increase [3] -1.57% | viability [4] 97% | viability [5] 94.7% | inhibition [6] 0.55% | RAM network inhibition [7] -0.05%

O=C1c2ccccc2C(=O)N1CCCc1nc(-c2ccc(Cl)cc2)no1
inactive: growth inhibition [1] -1.86% | growth inhibition [2] -5.26% | viability increase [3] -1.79% | viability [4] 102% | viability [5] 100% | inhibition [6] 4.25% | RAM network inhibition [7] 2.37%

CCC(C)(C(=O)NC1CCCCC1)N(Cc1ccco1)C(=O)CNC(=O)c1ccccc1 (stereo not given)
inactive: growth inhibition [1] -14.3% | growth inhibition [2] -12.2% | viability increase [3] -3.39% | viability [4] 83.5% | viability [5] 90.1% | inhibition [6] 0.145% | RAM network inhibition [7] 6.49%

COc1ccc(C2(O)CCN(C(=O)Cc3cccnc3)CC2)cc1
inactive: growth inhibition [1] -20.4% | growth inhibition [2] -12% | viability increase [3] 1.04% | viability [4] 99.3% | viability [5] 94.7% | inhibition [6] 1.03% | RAM network inhibition [7] 1.03%

Cc1ccc(-c2nnc(N3CCCCC3)c3ccccc23)cc1S(=O)(=O)N1CCN(C)CC1
inactive: growth inhibition [1] -1.95% | growth inhibition [2] -1.92% | viability increase [3] -5.28% | viability [4] 48% | viability [5] 60.2% | inhibition [6] 0.285% | RAM network inhibition [7] -2.14%

Cc1cc(-c2ccco2)n(CC(=O)NCc2ccco2)n1
inactive: growth inhibition [1] -3.72% | growth inhibition [2] -9.28% | viability increase [3] -2.82% | viability [4] 100% | viability [5] 100% | inhibition [6] 0.355% | RAM network inhibition [7] 2.47%

COCc1cc(C)nc2sc(C(=O)Nc3nccs3)c(N)c12
inactive: growth inhibition [1] -7.22% | growth inhibition [2] 11.6% | viability increase [3] -5.32% | viability [4] 109% | viability [5] 97.5% | inhibition [6] 0.145% | RAM network inhibition [7] 2.07%

O=C(c1cnccn1)N(c1ccccc1)C1(C(=O)NC2CCCCC2)CCCCC1
inactive: growth inhibition [1] -6.44% | growth inhibition [2] -1.08% | viability increase [3] -0.6% | viability [4] 96.9% | viability [5] 90.7% | inhibition [6] 1.06% | RAM network inhibition [7] 1.62%

CCOc1ccc(-n2c(Cc3cc(=O)[nH]c(=O)[nH]3)nnc2SCC(=O)OC)cc1
inactive: growth inhibition [1] -2.32% | growth inhibition [2] 3.42% | viability increase [3] 1.38% | viability [4] 104% | viability [5] 97.3% | inhibition [6] 2.62% | RAM network inhibition [7] 0.78%

O=C(Cc1ccccc1)Nc1c(C(=O)N2CCOCC2)cnn1-c1ccccc1
inactive: growth inhibition [1] 6.39% | growth inhibition [2] -23.4% | viability increase [3] -1.59% | viability [4] 93.5% | viability [5] 97% | inhibition [6] 1.21% | RAM network inhibition [7] 1.24%

Cn1c(C(=O)NCCCN2CCCC2=O)cc2c(=O)n(C)c3ccccc3c21
inactive: growth inhibition [1] -6.28% | growth inhibition [2] -1.63% | viability increase [3] -4.16% | viability [4] 108% | viability [5] 94.4% | inhibition [6] 1.69% | RAM network inhibition [7] 0.06%

CCn1cc(C(=O)N2CC(C)CC(C)C2)c(=O)c2cc(S(=O)(=O)N(C)C)ccc21 (stereo not given)
inactive: growth inhibition [1] 4.35% | growth inhibition [2] 6.52% | viability increase [3] -0.18% | viability [4] 103% | viability [5] 101% | inhibition [6] -0.3% | RAM network inhibition [7] 2.78%

COc1cccc(C2=NOC(C(=O)N3CCN(C(=O)c4ccco4)CC3)C2)c1 (stereo not given)
inactive: growth inhibition [1] 5% | growth inhibition [2] -4.4% | viability increase [3] -2.95% | viability [4] 95.6% | viability [5] 95.2% | inhibition [6] -0.3% | RAM network inhibition [7] 0.01%

CSc1ccccc1NC(=O)c1cnc2scc(C)n2c1=O
inactive: growth inhibition [1] -16.8% | growth inhibition [2] 3.44% | viability increase [3] -2.05% | viability [4] 87.1% | viability [5] 88.1% | inhibition [6] 0.665% | RAM network inhibition [7] 3.71%

Cc1cc(C)nc(/N=C2\NC(=O)CC(C(=O)O)N2CCc2c[nH]c3ccccc23)n1 (stereo not given)
inactive: growth inhibition [1] -0.875% | growth inhibition [2] -4.41% | viability increase [3] -2.04% | viability [4] 93.3% | viability [5] 84.1% | inhibition [6] 0.67% | RAM network inhibition [7] -0.83%

CCOCCCNC(=O)c1cn(CC(C)C)c(=O)c2cc(OC)c(OC)cc12
inactive: growth inhibition [1] -22.4% | growth inhibition [2] -25.7% | viability increase [3] -2.7% | viability [4] 98.5% | viability [5] 97.9% | inhibition [6] 0.375% | RAM network inhibition [7] 4.93%

CC(=O)N1CCN(CCN=CC2=C(O)CC(c3ccc(Cl)cc3)CC2=O)CC1 (stereo not given)
inactive: growth inhibition [1] -8.45% | growth inhibition [2] -3.19% | viability increase [3] 1.98% | viability [4] 99.2% | viability [5] 101% | inhibition [6] 1.2% | RAM network inhibition [7] -0.17%

NC(=O)c1sc(=S)n(-c2ccc(Br)cc2)c1N
inactive: growth inhibition [1] -6.66% | growth inhibition [2] 0.735% | viability increase [3] -4.05% | viability [4] 97.7% | viability [5] 83.7% | inhibition [6] 1.51% | RAM network inhibition [7] 2.48%

CCOC(=O)N1CCN(C(=O)NC23CC4CC(CC(C4)C2)C3)CC1
inactive: growth inhibition [1] -2.78% | growth inhibition [2] -5.79% | viability increase [3] -2.4% | viability [4] 95.7% | viability [5] 92.1% | inhibition [6] 2.83% | RAM network inhibition [7] 3.57%

O=C(NCCC1=CCCCC1)c1ccc2c(=O)n3c(nc2c1)CCCCC3
inactive: growth inhibition [1] -10.1% | growth inhibition [2] -2.77% | viability increase [3] -1.07% | viability [4] 89.6% | viability [5] 97.8% | inhibition [6] -0.66% | RAM network inhibition [7] 0.26%

CCCCn1c2nc3ccccc3nc2c2c(=N)oc(C)nc21
inactive: growth inhibition [1] -7.3% | growth inhibition [2] -6.79% | viability increase [3] -4.49% | viability [4] 96.6% | viability [5] 85.1% | inhibition [6] 0.265% | RAM network inhibition [7] 0.62%

OC1CCN(c2c3c(nc4cc(-c5cccc(F)c5)nn24)CCCC3)CC1
inactive: growth inhibition [1] 2.2% | growth inhibition [2] -11.2% | viability increase [3] -6.47% | viability [4] 73.8% | viability [5] 65% | inhibition [6] 2.02% | RAM network inhibition [7] 9.14%

Cn1c(=O)c2c(nc(NCc3ccccc3)n2Cc2ccc(F)cc2)n(C)c1=O
inactive: growth inhibition [1] -2.42% | growth inhibition [2] -16.9% | viability increase [3] -5.47% | viability [4] 65.9% | viability [5] 54.1% | inhibition [6] 2.54% | RAM network inhibition [7] 3.33%

CCN1CCN(C(=O)Cn2c(=O)sc3ccccc32)CC1
inactive: growth inhibition [1] -10.6% | growth inhibition [2] 4.76% | viability increase [3] -2.64% | viability [4] 107% | viability [5] 96.6% | inhibition [6] -0.225% | RAM network inhibition [7] 0.05%

CCSCCOC(=O)C1=C(C)NC(=O)NC1c1cc(OC)ccc1OC (stereo not given)
inactive: growth inhibition [1] -4.26% | growth inhibition [2] 4.14% | viability increase [3] -1.14% | viability [4] 86.9% | viability [5] 90.8% | inhibition [6] 1.79% | RAM network inhibition [7] 2.39%

CCCCSc1nc2c(c(=O)n1CC)SC(C)C2 (stereo not given)
inactive: growth inhibition [1] -3.78% | growth inhibition [2] 5.58% | viability increase [3] -2.43% | viability [4] 87.3% | viability [5] 87.8% | inhibition [6] 0.125% | RAM network inhibition [7] 5.53%

CC(=O)N1CCc2cc(C(=O)CN3CCC(C)CC3)ccc21
inactive: growth inhibition [1] -5.91% | growth inhibition [2] -4.73% | viability increase [3] -2.46% | viability [4] 104% | viability [5] 93.6% | inhibition [6] 1.56% | RAM network inhibition [7] 7.51%

CCN1CCN(Cc2nc3c(c(=O)n(C)c(=O)n3C)n2Cc2ccccc2Cl)CC1
inactive: growth inhibition [1] -8.38% | growth inhibition [2] -13.4% | viability increase [3] -3.38% | viability [4] 91.7% | viability [5] 91.6% | inhibition [6] 1.17% | RAM network inhibition [7] 0.71%
